From ChEMBL document CHEMBL4513216, “Probing the Open Global Health Chemical Diversity Library for Multistage-Active Starting Points for Next-Generation Antimalarials” (ACS Infect Dis, 2020) come the findings set out here.

Structures are written as SMILES.

A short description of the series: Toxicity liver stage against HepG2, at 10uM. Format: cell-based. Also on record: test concentration 10 uM, cell line HepG2-A16-CD81EGFP. To be noted: human, HepG2-A16-CD81EGFP cells; read-out: INHIBITION
The gist of the method:
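Uninfected HepG2-A16-CD81EGFP cells, 3 × 10^3 per well, 1536-well, plated on prespotted compound at 10 μM final, parasite-free screening media added to match infected plates; puromycin 10 μM positive, DMSO 0.5% negative; run in parallel with 48 h PbLuc assay at 37 °C, 5% CO2; viability by CellTiter-Glo luminescence, normalized to controls.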

On to `COCC(=O)NCCC(=O)N1CCN(S(=O)(=O)c2cccc(Br)c2)CC1`, for which the cytotoxicity at 10 µM is -40.4%.

As for `CSCCc1n[nH]c2c1CN(S(=O)(=O)c1cn(C)c(C)n1)CC2`, the cytotoxicity at 10 µM amounted to 8.58%. The value for `CNS(=O)(=O)c1cc(C(=O)NC2CCOc3ccccc32)cc(C)c1C` (configuration not stated) was 6.82%; that for `Cn1ccc(C(=O)NCCOc2ccc3c(c2)OCO3)cc1=O` was 5.97%. For `COCC1CC2(CCN(C(=O)c3ccc(C)nc3)CC2)CO1` (configuration not stated) the value was -127%; for `CC(C)NC(=O)N[C@H]1C[C@@H](Cc2cc(CN3CCOCC3)on2)C1(C)C`, -5.5%; for `COc1cccc(CNCc2cccc(Cl)c2)c1O`, 1.29%. The value for `COCc1cc(N2CCN(C3CCCCC3)CC2)n2nccc2n1` was 3.59%. For the compound `CSc1cc2c(cc1NC(=O)NCC1CCOC1)OCCO2` (configuration not stated), the cytotoxicity at 10 µM is -4.54%.

For the compound `COc1cc(C2(C(=O)NCC(=O)NC3CC3)CC2)ccc1C`, the cytotoxicity at 10 µM was -17.4%. On to `O=C(NCc1ccco1)c1cc[n+]([O-])cc1`, for which the cytotoxicity at 10 µM is 3.33%. For `Cc1ccc(OCC2CCCN(C(=O)CN3CCOCC3)C2)cc1` (configuration not stated) the value was -25.6%; for `CC(C)(C)S(=O)(=O)c1ccc(N2CCC(n3cccn3)CC2)cn1`, 22.3%; for `Cc1cc(C)c(C#N)c(NCCn2cnnc2C(C)C)n1`, 10.2%. Turning to `O=C1CCCN1Cc1ncn2c1CN(C(=O)NC1CCCCC1)CCC2`, the cytotoxicity at 10 µM is -150%.

Consider `N#Cc1ccc2c(c1)CN(C(=O)c1nc[nH]n1)C2c1cnco1` (configuration not stated), for which the cytotoxicity at 10 µM is -2.6%.

Regarding `CC(C)CC(=O)N1CC(=O)c2sc(Nc3ccc(F)cc3F)nc2C1`, the cytotoxicity at 10 µM was -2.89%. The value for `Cc1cc(O)cc2c(=O)oc(CC(C)O)cc12` (configuration not stated) was 0.346%. The value for `CCn1cc(CN2CCCC2c2nc(-c3ccccc3)no2)cc1C#N` (configuration not stated) was 0.165%; that for `Cc1csc(CN(C)S(=O)(=O)c2ccc(C)c(N(C)C)c2)n1` was 13.7%; that for `Cc1nc(COc2ccc(OC3CCCCNC3=O)cc2)oc1C` (configuration not stated) was 15.2%.

`CCN(CC)CC[C@H]1CN(C(=O)C(C)(C)C)CC[C@H]1CC(=O)O`: the cytotoxicity at 10 µM was 0.0915%. For the compound `Cc1cncc(C2CCN(C(=O)CCc3ccnn3C)CC2)n1`, the cytotoxicity at 10 µM was -28.8%. For `Clc1ccc(C2(NCc3noc(C4CC4)n3)CCC2)cc1` the value was 5.04%; for `CC(C)NC(=O)N1CCC2(CC(=O)N(c3ccccc3)C2)C1` (configuration not stated), -2.59%.

For `CCc1ccccc1OC1CN(CC2CCOC2)C1` (configuration not stated), the cytotoxicity at 10 µM is -25.2%. For `CC(C)c1nn(C)c(N(C)C)c1CNC(C)c1ccc2c(c1)OCO2` (configuration not stated) the value was -4.49%.

Take `Cn1cc(CN2C[C@@H]3OCCN(CC4CCCC4)[C@@H]3C2)cn1`: the cytotoxicity at 10 µM is -163%. With `Cc1c(C(=O)N2CCCSCC2)nnn1-c1ccccc1Cl`, the cytotoxicity at 10 µM turned out to be 8.31%. In the case of `Cc1cc(C)n(CC2CCCN2C(=O)c2ccc3c(c2)OCO3)n1` (configuration not stated), the cytotoxicity at 10 µM is -9.31%.

In the case of `COCC(C)NC(=O)CSc1ccc(F)c(Cl)c1` (configuration not stated), the cytotoxicity at 10 µM is -48%. For `Cn1ccnc1CNC(=O)c1cncc(C2CCNCC2)n1`, the cytotoxicity at 10 µM was 1.81%. For `CCCC(Nc1nc(COCC)nc2c1CCNCC2)c1nccn1C` (configuration not stated) the value was -10.3%; for `CCN(CC)c1ccc(NS(=O)(=O)c2cccnc2)cn1`, 3.8%; for `CC(c1ccon1)N(C)C(=O)C1CCN(CC(N)=O)CC1` (configuration not stated), -4.83%. The value for `CCn1cc(NC(=O)CCc2ccc3c(c2)OCCCO3)cn1` was -9.26%; that for `OC1(CNCCc2nc3c(s2)CCCC3)CNCCOC1` (configuration not stated) was 17.4%; that for `O=S(=O)(c1cnccc1N1CCN(CCO)CC1)N1CCOCC1` was -8.49%.

As to `CCOc1ccccc1-c1noc(CN2CCN(CCOC)CC2)n1`, the cytotoxicity at 10 µM is -4.9%.

Regarding `CN1CCc2ncc(CNC(=O)c3cccn3C)n2CC1`, the cytotoxicity at 10 µM is 1.27%. The value for `CC(C)C(=O)N1Cc2ccccc2CC2(CCCCN2C)C1` (configuration not stated) was 9.15%.

In the case of `CC(=O)N1CCc2c(nc(N(C)C)nc2NCCCn2ccnc2)C1`, the cytotoxicity at 10 µM was -7.28%.

Consider `Cn1cc(C(=O)N2CCCCC2CCc2ccccc2)cn1` (configuration not stated), for which the cytotoxicity at 10 µM is -7.45%. For `CCS(=O)(=O)N1CCc2c(COCCN(C)C)cncc2C1` the value was -104%; for `Cc1cc(C(=O)NCCN2CCCCCC2)nn1C(C)(C)C`, 2.45%. For `CN(C)C(=O)N1CCN(Cc2nnc(C(C)(C)C)o2)CC1`, the cytotoxicity at 10 µM turned out to be 0.278%. On to `Cc1cnn(CC2CCCN2C(=O)c2csc(C(C)C)n2)c1` (configuration not stated), for which the cytotoxicity at 10 µM turned out to be 4.89%. For `COCCC(=O)N1CC2(CCN(c3ccccc3)C2)C1` the value was 10.3%; for `COC(=O)CNC(=O)c1nc(Br)sc1C(C)C`, -172%. In the case of `O=C(CCc1cc2n(n1)CCCN(Cc1ccccc1F)C2)NC1CC1`, the cytotoxicity at 10 µM is -12.8%.

In the case of `COc1ccc(N2CCN(C(=O)Cn3nc(C)c(Cl)c3C)CC2)cc1`, the cytotoxicity at 10 µM is 1.58%. For `CCNc1ncc(C(=O)N(C)Cc2nc3ccccc3n2C)cn1` the value was 6.09%. `Cc1ccc(C2COCCN2C(=O)c2ccc(CN(C)C)cc2)o1` (configuration not stated): the cytotoxicity at 10 µM was found to be 0.692%. `COCC1Cn2nnc(-c3cnn(C)c3)c2CN1Cc1ccsc1` (configuration not stated): the cytotoxicity at 10 µM was 2.11%.

Turning to `CCc1ccc(C2CCCCCN2Cc2nc(CCOC)no2)o1` (configuration not stated), the cytotoxicity at 10 µM came out at 1.15%.

`O=C(COc1ccc2c(c1)CCC2)N1CCCC(n2cccn2)C1` (configuration not stated): the cytotoxicity at 10 µM was -2.58%.

With `CN(C)C1CCN(Cc2cnc(S(C)(=O)=O)n2CC2CCCCC2)C1` (configuration not stated), the cytotoxicity at 10 µM was 0.83%.

`Cc1nc(CN(C)C2CCN(CCc3ccccn3)C2)no1` (configuration not stated): the cytotoxicity at 10 µM was -3.85%. As to `CCOC(=O)c1nc(CN2CCN(C(=O)NC3CCCCC3)CC2)cs1`, the cytotoxicity at 10 µM is -3.47%.

Turning to `O=C(Cc1csc(-c2ccco2)n1)N1CCN(CCO)CC1`, the cytotoxicity at 10 µM was -0.337%. The value for `Cn1cc(CN2CC[C@]3(C[C@H](Oc4ccccn4)CO3)C2)cn1` was 10.8%.

Take `CCOC1Sc2nnc(C)n2N=C1c1ccc(F)cc1` (configuration not stated): the cytotoxicity at 10 µM came to 4.48%.

With `Cn1c(NCC(O)c2ccccc2F)c(C#N)c(=O)n(C)c1=O` (configuration not stated), the cytotoxicity at 10 µM is -12.5%. Turning to `Cc1ccc(CN2CCC[C@]3(C(=O)O)CN(c4ncccn4)C[C@@H]3C2)o1`, the cytotoxicity at 10 µM is -11.3%. For `CC(=O)Nc1ccc(SCC(O)COCc2ccccc2)cc1` (configuration not stated), the cytotoxicity at 10 µM was 1.87%. On to `COc1cccc(C(=O)N2C[C@@H](c3ccccc3)[C@@H]3NCCCC[C@@H]32)c1`, for which the cytotoxicity at 10 µM was -14.1%.

As to `CS(=O)(=O)CC1CCCN(C(=O)Cn2cccc(C(F)(F)F)c2=O)C1` (configuration not stated), the cytotoxicity at 10 µM was 4.1%. Consider `O=C(CCC(=O)N1CCC(c2noc3cc(F)ccc23)CC1)NC1CC1`, for which the cytotoxicity at 10 µM was 5.09%. Take `O=C(NCc1nnc2n1CCC2)N(Cc1ccco1)C1CC1`: the cytotoxicity at 10 µM was -6.11%. Consider `CN(Cc1cccs1)S(=O)(=O)c1ccc(C(F)(F)F)nc1`, for which the cytotoxicity at 10 µM was -5.68%. For `CN(Cc1ccc(-n2cccn2)cc1)C(=O)CCC(F)(F)F` the value was -3.67%; for `O=C(NCCc1ccncc1)c1ccc(N2CCOCC2)cc1`, -5.08%. With `Cc1cn2c(n1)CCC(NC(=O)CNS(C)(=O)=O)C2` (configuration not stated), the cytotoxicity at 10 µM is -9.84%. For the compound `CC(O)CNC(=O)c1nc(Cc2c(Cl)cccc2Cl)no1` (configuration not stated), the cytotoxicity at 10 µM was 3%. In the case of `COc1cccc(C(=O)NC(c2ccccn2)C2CCC(CN)CC2)c1` (configuration not stated), the cytotoxicity at 10 µM is -9.33%. In the case of `CN(C)CCO[C@@H]1CC[C@H]2[C@H]1OCCN2C(=O)c1ccnnc1`, the cytotoxicity at 10 µM is -2.1%. The value for `Cc1cnn(CC2CCCN2CCCS(C)(=O)=O)c1` (configuration not stated) was -8.18%; that for `CCS(=O)(=O)N[C@@H]1CN(Cc2cc(C)on2)C[C@@H]2CCCO[C@@H]21` was -6.01%; that for `CS(=O)(=O)NC1CCc2c(ccc(=O)n2CC2CC2)C1` (configuration not stated) was 4.84%. Turning to `CCc1nc2n(n1)CC(NCc1noc(-c3ccccc3)n1)CC2` (configuration not stated), the cytotoxicity at 10 µM is -10.6%. With `Cn1ccnc1C(=O)NC[C@@H]1OC[C@H]2CN(CC3CC3)CC[C@H]21`, the cytotoxicity at 10 µM is -115%.

Consider `CCOC(C)c1noc(CN2CCN(c3ccncc3)CC2)n1` (configuration not stated), for which the cytotoxicity at 10 µM was -10.6%. For `CCOCC1CN(C(=O)C2CCOCC2)Cc2cnn(C)c21` (configuration not stated) the value was -1.05%. As to `CCn1ccc(C(=O)Nc2ccc3c(c2)C(C)(C)C(=O)N3C)n1`, the cytotoxicity at 10 µM was 12.2%.

With `Cc1ncc(CN2CCC3(CCCN(CC4CCC4)C3)C2)cn1` (configuration not stated), the cytotoxicity at 10 µM was -6.7%.

For the compound `CCc1ncc(CN2CCCN(CC3CC3)C(C(C)C)C2)cn1` (configuration not stated), the cytotoxicity at 10 µM was -6.03%. For `CCS(=O)(=O)CC(=O)Nc1c(C)cnn1Cc1cc(F)ccc1F` the value was -4.96%; for `Cn1nc2c(cc1=O)CN(Cc1nc(-c3ccoc3)no1)CC2`, 7.72%; for `CS(=O)(=O)N1CCN(C(=O)Cn2ccc3c(Cl)cccc32)CC1`, 20.6%.

On to `CC(O)C(=O)N1CCC(c2[nH]ncc2-c2ccccc2)CC1` (configuration not stated), for which the cytotoxicity at 10 µM was -2%. For `COc1c(C)cnc(CN2CCOC(Cn3cncn3)C2)c1C` (configuration not stated) the value was -3.36%; for `COCCNC(=O)CCC1CCN(Cc2cccc(SC)c2)CC1`, 14.6%.

As to `OC1(CNCc2cnc(N3CCOCC3)nc2)CCCCC1`, the cytotoxicity at 10 µM is -2.41%. For the compound `CCN(CC)Cc1nc2c(o1)CN(S(=O)(=O)c1cccs1)C2`, the cytotoxicity at 10 µM was -117%. `CCn1nnc2c1C(COC)CN(Cc1cccs1)C2` (configuration not stated): the cytotoxicity at 10 µM is -16.5%. As to `COC(=O)c1cc(OCC2CCC2)cc(C(=O)N[C@@H]2CCCNC2)c1`, the cytotoxicity at 10 µM is -3.16%. `CCSCCNC(=O)c1ccc(S(=O)(=O)N2C[C@H]3C[C@@H]2CN3)cc1`: the cytotoxicity at 10 µM was -1.98%.
